The source made the active and inactive calls. No cut-off for these calls is given here.
Key:
[1] = target: Albumin (Homo sapiens, UniProt P02768); test: Binding affinity to human serum albumin at 0.49 mg/ml after 4 hrs by HPLC/HRMS analysis; details: isolated protein
[2] = tested on: LS174T; test: Inhibition of anchorage-independent colony formation in 3D culture of human LS174T cells at 5 nM measured after 3 days by soft agar colony formation assay; format: functional, cell-based
Summary of the method: (§1)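 LS174T cells (early passage, <10) were grown in EMEM with 10 % FBS. 20x10³ isolated cells were seeded in 0.35 % agarose over a 0.6 % agarose base layer. Colonies grew for 10 days, with fresh medium every 3 days. They were then treated for 3 days at 5 nM, without or with β-glucuronidase (3700 U/well). Colony size was measured by macroscope imaging; mean ± s.e.m. of 5 independent experiments.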

[3] = Toxicity in athymic Balb/c mouse xenografted with human LS174T cells assessed as effect on body weight at 3 mg/kg, iv administered on day 17 and 24 measured three times a week; format: organism-based; details: in vivo
Summary of the method: (§2)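 LS174T subcutaneous xenografts (1x10⁶ cells in PBS/50 % Matrigel) were set up in eight-week-old male nude mice. Groups of 6 received iv injections in PBS–2 % DMSO, with a vehicle control group. Body weight was recorded three times weekly. Mice were euthanized when tumor volume exceeded 2 cm³.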

[4] = tested on: LS174T; test: Inhibition of anchorage-independent colony formation in 3D culture of human LS174T cells at 5 nM measured after 3 days in presence of beta-glucuronidase by soft agar colony formation assay; format: functional, cell-based
Summary of the method: as §1

[5] = tested on: LS174T; test: Antitumor activity against human LS174T cells xenografted in athymic Balb/c mouse assessed as tumor growth inhibition at 3 mg/kg, iv administered on day 17 and 24; format: functional, organism-based
Summary of the method: (§3)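 Eight-week-old male nude mice were implanted subcutaneously in the dorsal flank with 1x10⁶ LS174T cells in PBS/50 % Matrigel (day 0). Mice were randomized into groups of 6 and given iv doses in PBS–2 % DMSO, with a vehicle-injected control group. Tumor length and width were measured by caliper three times weekly; volume = length x width²/2.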

[6] = target: Beta-glucuronidase (Escherichia coli (strain K12), UniProt P05804); test: Prodrug conversion assessed as Escherichia coli beta-glucuronidase mediated MMAE formation after 5 hrs using albumin-conjugated compound by HPLC/HRMS analysis; format: ADME; details: isolated protein
Summary of the method: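 Prodrug 0.49 mg.mL-1 was held in 5 % human serum albumin solution at 37 °C for 4 h to form the albumin adduct. The mixture was diluted 1:3 with 0.02 M phosphate buffer (pH 7), then E. coli β-glucuronidase was added. Analysis was by C18 HPLC coupled to ESI-HRMS in positive ion mode.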

[7] = tested on: LS174T; test: Antitumor activity against human LS174T cells xenografted in athymic Balb/c mouse assessed as tumor growth inhibition at 2 mg/kg, iv administered on day 17 and 24; format: functional, organism-based
Summary of the method: as §3

[8] = Toxicity in athymic Balb/c mouse xenografted with human LS174T cells assessed as effect on body weight at 2 mg/kg, iv administered on day 17 and 24 measured three times a week; format: organism-based; details: in vivo
Summary of the method: as §2

Sequence of Beta-glucuronidase (P05804 whole entry): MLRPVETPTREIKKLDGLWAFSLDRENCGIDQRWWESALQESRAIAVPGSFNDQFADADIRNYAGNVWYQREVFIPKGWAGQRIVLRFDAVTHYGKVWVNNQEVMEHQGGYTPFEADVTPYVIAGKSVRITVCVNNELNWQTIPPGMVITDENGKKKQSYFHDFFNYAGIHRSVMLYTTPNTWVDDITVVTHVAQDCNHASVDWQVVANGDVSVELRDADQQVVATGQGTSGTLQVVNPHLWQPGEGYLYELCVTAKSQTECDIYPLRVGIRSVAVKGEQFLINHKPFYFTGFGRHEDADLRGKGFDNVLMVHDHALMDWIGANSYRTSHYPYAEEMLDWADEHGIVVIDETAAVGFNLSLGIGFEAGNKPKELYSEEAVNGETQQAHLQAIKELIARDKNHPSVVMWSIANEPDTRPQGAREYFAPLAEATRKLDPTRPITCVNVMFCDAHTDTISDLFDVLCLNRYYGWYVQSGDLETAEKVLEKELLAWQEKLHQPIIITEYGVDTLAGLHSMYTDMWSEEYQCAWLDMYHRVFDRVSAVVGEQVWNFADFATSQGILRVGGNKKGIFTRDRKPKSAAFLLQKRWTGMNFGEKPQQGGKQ
Sequence of Albumin (P02768 whole entry): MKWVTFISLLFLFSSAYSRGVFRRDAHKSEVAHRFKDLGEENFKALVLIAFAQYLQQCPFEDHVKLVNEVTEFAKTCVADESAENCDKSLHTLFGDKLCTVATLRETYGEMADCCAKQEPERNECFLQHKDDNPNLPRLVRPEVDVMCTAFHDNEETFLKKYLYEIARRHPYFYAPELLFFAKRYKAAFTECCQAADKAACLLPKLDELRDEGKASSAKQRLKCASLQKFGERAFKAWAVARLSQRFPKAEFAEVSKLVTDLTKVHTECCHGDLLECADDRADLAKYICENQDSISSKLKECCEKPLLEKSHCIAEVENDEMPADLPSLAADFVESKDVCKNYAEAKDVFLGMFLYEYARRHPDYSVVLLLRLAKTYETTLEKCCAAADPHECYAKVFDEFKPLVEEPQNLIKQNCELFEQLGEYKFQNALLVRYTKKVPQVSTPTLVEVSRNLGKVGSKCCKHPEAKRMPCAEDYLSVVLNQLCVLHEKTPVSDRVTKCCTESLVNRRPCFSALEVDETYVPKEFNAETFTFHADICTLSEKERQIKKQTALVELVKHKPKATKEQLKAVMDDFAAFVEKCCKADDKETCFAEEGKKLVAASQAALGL

| Compound | Activity [1] | inhibition [2] | Activity [3] | inhibition [4] | TGI [5] | Drug metabolism [6] | TGI [7] | Activity [8] |
| --- | --- | --- | --- | --- | --- | --- | --- | --- |
| CC[C@H](C)[C@@H]([C@@H](CC(=O)N1CCC[C@H]1[C@H](OC)[C@@H](C)C(=O)N[C@H](C)[C@@H](O)c1ccccc1)OC)N(C)C(=O)[C@@H](NC(=O)[C@H](C(C)C)N(C)C(=O)OCc1ccc(NC(=O)OC(Cc2cn(CCOCCOCCOCCOCCOCCOCCOCCOCCOCCOCCNC(=O)CCCCCN3C(=O)C=CC3=O)nn2)c2ccc(O[C@@H]3O[C@H](C(=O)O)[C@@H](O)[C@H](O)[C@H]3O)c([N+](=O)[O-])c2)c(COC(=O)N(C)[C@H](C(=O)N[C@H](C(=O)N(C)[C@@H]([C@@H](C)CC)[C@@H](CC(=O)N2CCC[C@H]2[C@H](OC)[C@@H](C)C(=O)N[C@H](C)[C@@H](O)c2ccccc2)OC)C(C)C)C(C)C)c1)C(C)C (stereo not given in full) | Active | inactive | Non-Toxic | Active | Active | Metabolite_Detected |  |  |
| CC[C@H](C)[C@@H]([C@@H](CC(=O)N1CCC[C@H]1[C@H](OC)[C@@H](C)C(=O)N[C@H](C)[C@@H](O)c1ccccc1)OC)N(C)C(=O)[C@@H](NC(=O)[C@H](C(C)C)N(C)C(=O)OC(Cc1cn(CCOCCOCCOCCOCCOCCOCCOCCOCCOCCOCCNC(=O)CCCCCN2C(=O)C=CC2=O)nn1)c1ccc(O[C@@H]2O[C@H](C(=O)O)[C@@H](O)[C@H](O)[C@H]2O)c([N+](=O)[O-])c1)C(C)C (stereo not given in full) |  | inactive |  | Active |  |  | Active | Non-Toxic |
